The source made the active and inactive calls.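 Rule for the calls, unless noted: active = viability at or under a set limit in both replicates, limit being median viability minus 3 SD (cut at about 48% in these data, passing the limit was not always enough); inconclusive = at or under the limit in just one replicate; inactive = at or above the limit in both replicates.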
Key:
[1] = HUVEC growth inhibition – cell-based, human, primary screen (AID 575;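 active = viability at or below 30% in both replicate assays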;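 note: 100% = median of untreated cell wells with 0.1% DMSO on each plate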); details: HUVEC proliferation, CellTiter-Glo luminescence, 72 h; at 10 µM; stronger effect = lower value
In short: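 Assay system: Primary human umbilical vein endothelial cells | Quantity: 1250 cells per well | Medium: Supplemented EBM, 2% fetal bovine serum | Detection: CellTiter-Glo luminescence measuring cellular ATP | Read-out: % viability vs DMSO wells | Plate: Collagen-coated 384-well format | Times: 72 h exposure, 37 °C, 5% CO2, 30 min RT equilibration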

[2] = H69AR cell proliferation blockers – human, duplicate replicates, primary screen (AID 580); details: H69AR lung tumor cells viability, ATP luminescence, 72 h; at 10 µM; stronger effect = lower value;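 note: 100% = mean luminescence of untreated wells and 0% = no signal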
[3] = MRP1 drug-resistance reversers in H69AR cells – cell-based, doxorubicin co-treatment, pilot screen (AID 601;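 active = viability loss from added drug above about 55%, and viability with drug at most 40%, in both replicates, limit read from the data, passing the limit was not always enough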); details: CellTiter-Glo, 72 h, at 10 µM; for differential viability (reversal): stronger effect = higher value
[4] = yeast transport mutant growth inhibition pilot in 384-well plates, post-Golgi transport modulator project (AID 636; in the data active = inhibition above about 31%); details: absorbance 615 nm, about 18 h, stronger effect = higher value
[5] = growth suppression of yeast trafficking mutant, preliminary HTS, modulators of trafficking downstream of Golgi apparatus project, 1536-format plate, OD 615 nm (AID 637; in the data active = inhibition above about 30%); details: yeast transport mutant growth, absorbance 615 nm, 18 h; stronger effect = higher value
[6] = H69AR cells + 2 uM doxorubicin, measured here: viability with 2 uM doxorubicin, stronger effect = lower value
[7] = H69AR cells, compound alone cytotoxicity

SMILES	viability [1]	viability [2]	differential viability (reversal) ([3]; H69AR cells + 2 uM doxorubicin)	viability [3, 6] [%]	viability [3, 7] [%]	inhibition [4]	inhibition [5]
Cc1nc2cc(CO)ccc2n1C	93.1% (inactive)	98.1% (inactive)	9.13% (inactive)	89	98.1	-5.97% (inactive)	-1.9% (inactive)
CCC1Cc2c(nc3c4c(nc(N5CCOCC5)c(C#N)c24)NC(C)=N3)O1 (configuration not stated)	94% (inactive)	88.3% (inactive)	6.83% (inactive)	81.5	88.3	-2.99% (inactive)	4.76% (inactive)
COc1ccc(OC)c(Nc2ncnc3c2cnn3-c2ccccc2)c1	99.3% (inactive)	90.5% (inactive)	1.97% (inactive)	88.5	90.5	-4.67% (inactive)	-5.87% (inactive)
CCOC(=O)c1sc(NS(=O)(=O)c2ccc(NC(C)=O)cc2)nc1C	112% (inactive)	96% (inactive)	7.92% (inactive)	88.1	96	-1.97% (inactive)	2.22% (inactive)
Cn1c(Cc2csc(N)n2)nnc1SCC(=O)NC1CCCCC1	112% (inactive)	96.8% (inactive)	-5.84% (inactive)	103	96.8	0.92% (inactive)	-0.63% (inactive)
COc1ccccc1C(=O)Nc1ccccc1C(=O)N1CCCC1	92.3% (inactive)	96% (inactive)	11.9% (inactive)	84.1	96	-4.68% (inactive)	1.27% (inactive)
Cc1ccc(NC(=O)CC2Nc3ccccc3NC2=O)cc1Cl (configuration not stated)	10.1% (active)	27.8% (active)	-17.1% (inactive)	44.9	27.8	-1.17% (inactive)	-3.49% (inactive)
CCOc1ccccc1C(=O)NCc1ccc2c(c1)OCO2	88.2% (inactive)	67.4% (inactive)	-20.6% (inactive)	88.1	67.4	-7.73% (inactive)	3.02% (inactive)
O=C(NCc1ccco1)C1Cc2ccccc2CN1S(=O)(=O)c1ccccc1F (configuration not stated)	57.5% (inactive)	25.3% (active)	-9.23% (inactive)	34.6	25.3	-1.95% (inactive)	1.27% (inactive)
Cc1ccc(CCSCC(=O)O)cn1	109% (inactive)	101% (inactive)	2.9% (inactive)	98.3	101	-2.4% (inactive)	0.16% (inactive)
O=C(Nc1ccccc1)N(Cc1cccnc1)Cc1ccco1	86.1% (inactive)	96.8% (inactive)	12.7% (inactive)	84.1	96.8	-4.74% (inactive)	1.75% (inactive)
CCC(=O)Nc1ccc(NC(=O)CSc2nnnn2C(C)C)cc1	111% (inactive)	93% (inactive)	3.14% (inactive)	89.8	93	-3.82% (inactive)	4.13% (inactive)
C/C(=N\O)c1ccc2c3c([nH]c2c1)CCCC3	25.3% (active)	88.1% (inactive)	-8.65% (inactive)	96.8	88.1	-3.77% (inactive)	-0.16% (inactive)
COc1ccccc1NC1=NC2(CCCC2)N=C(N)N1	91.3% (inactive)	99.7% (inactive)	8.79% (inactive)	90.9	99.7	-2.6% (inactive)	3.02% (inactive)
COc1ccc(Nc2ncc3c(n2)CC(c2ccc(OC)cc2)CC3=O)cc1 (configuration not stated)	84.4% (inactive)	97.4% (inactive)	3.81% (inactive)	93.6	97.4	-4% (inactive)	4.92% (inactive)
O=C(Cc1ccsc1-c1ccccc1)NO	72.8% (inactive)	1.73% (active)	0.35% (inactive)	1.39	1.73	-3.82% (inactive)	4.29% (inactive)
O=C(CN1c2cccc3cccc(c23)S1(=O)=O)N1CCOCC1	105% (inactive)	92.5% (inactive)	-0.865% (inactive)	93.4	92.5	-3.2% (inactive)	0.16% (inactive)
CSc1ccccc1NC(=O)c1noc2c1CCC2	77.8% (inactive)	90.2% (inactive)	1.63% (inactive)	88.5	90.2	-3.38% (inactive)	-3.49% (inactive)
O=C(O)CCc1ccc(-c2ccccc2)n1CC(=O)O	88.9% (inactive)	93% (inactive)	1.87% (inactive)	91.1	93	-1.43% (inactive)	12.5% (inactive)
COc1cc(NC(=O)Cc2ccccc2OC)cc(OC)c1	96.9% (inactive)	95.7% (inactive)	3.67% (inactive)	92	95.7	0.27% (inactive)	-6.67% (inactive)
COc1cc(OC)cc(-c2nc(N)n[nH]2)c1	97.8% (inactive)	103% (inactive)	5.86% (inactive)	97.3	103	-6.4% (inactive)	2.06% (inactive)

From PubChem BioAssay
